# The list is not random: actives were taken first. Their share in the collection is about 2.3%.
# TRPC6 inhibitor = mouse TRPC6 channel inhibition; HEK293-TRPC6, membrane potential dye, ACh-evoked depolarization; active compounds read low; B-score at 10 µM; 310,000 tested, 1.1% active;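 active = B-score under library mean minus 3 SD, initial fluorescence not abnormally high, positive integrated signal ratio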;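 note: B-score derived from integrated fluorescence ratio over the kinetic read; more negative B-score means stronger inhibition of depolarization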
# TRPC4 inh = blocks the mouse TRPC4 cation channel; HEK293 TRPC4beta/mu-opioid, DAMGO-evoked Fluo4 calcium flux; active compounds read low; B-score at 10 µM; AID 2247; 300,000 tested, 0.39% active;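 active = B-score over 3 SD under the library average, no early fluorescence shift, positive overall ratio signal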
# Target sequence (Q9QUQ5 whole entry, looked up): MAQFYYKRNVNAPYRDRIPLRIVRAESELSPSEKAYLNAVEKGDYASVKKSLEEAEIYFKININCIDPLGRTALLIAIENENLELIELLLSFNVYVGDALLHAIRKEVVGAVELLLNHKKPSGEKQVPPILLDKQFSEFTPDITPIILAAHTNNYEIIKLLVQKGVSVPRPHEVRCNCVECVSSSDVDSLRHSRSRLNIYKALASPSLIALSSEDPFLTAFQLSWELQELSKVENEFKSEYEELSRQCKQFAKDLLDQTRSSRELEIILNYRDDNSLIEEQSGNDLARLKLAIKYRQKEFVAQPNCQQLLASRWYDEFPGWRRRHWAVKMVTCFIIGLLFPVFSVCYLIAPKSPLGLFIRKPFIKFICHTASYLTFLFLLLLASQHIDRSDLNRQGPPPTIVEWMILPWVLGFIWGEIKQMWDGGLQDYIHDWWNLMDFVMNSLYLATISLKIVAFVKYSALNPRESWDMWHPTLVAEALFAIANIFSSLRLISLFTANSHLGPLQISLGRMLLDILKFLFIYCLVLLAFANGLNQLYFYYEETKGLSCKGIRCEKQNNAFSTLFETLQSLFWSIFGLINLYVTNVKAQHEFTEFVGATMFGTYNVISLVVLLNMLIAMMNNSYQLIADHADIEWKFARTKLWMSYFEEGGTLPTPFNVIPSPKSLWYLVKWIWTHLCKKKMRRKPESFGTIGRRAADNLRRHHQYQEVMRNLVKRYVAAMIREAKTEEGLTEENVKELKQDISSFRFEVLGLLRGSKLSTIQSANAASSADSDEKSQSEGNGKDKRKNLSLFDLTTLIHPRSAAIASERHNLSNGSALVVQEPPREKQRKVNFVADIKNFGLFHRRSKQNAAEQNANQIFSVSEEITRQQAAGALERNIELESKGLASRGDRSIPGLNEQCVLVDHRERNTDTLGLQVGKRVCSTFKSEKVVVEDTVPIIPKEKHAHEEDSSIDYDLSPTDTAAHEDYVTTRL
#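 Signal: kinetic Fluo4 fluorescence imaging of calcium influx. Material: stable TRPC4beta/mu-opioid receptor HEK293 cells. Probe or stimulus: DAMGO in two steps, submaximal then maximal.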
# TRPC6 activator = activators of mouse TRPC6 channel. Q61143. HEK293-TRPC6 membrane potential dye fluorescence; active compounds read high. B-score at 10 µM. 310,000 tested, 0.13% active;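 active = B-score of the integrated fluorescence ratio above library mean plus 3 SD, and starting fluorescence ratio within library mean plus 5 SD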;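 note: higher score means more depolarization so channel activation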
# TRPC4 act = TRPC4 (mouse) channel activation | AID 2237 | 310,000 tested, 0.49% active | Q9QUQ5 | B-score at 10 µM | HEK293 TRPC4beta/mu-opioid, Fluo4 calcium fluorescence; active compounds read high;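 active = B-score above 5 SD of library B-scores, and initial fluorescence ratio not above library mean plus 5 SD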;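 note: positive B-score marks a calcium rise read as TRPC4 activation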
#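 System: HEK293 cells stably co-expressing mouse TRPC4beta and mu-opioid receptor; Schedule: Fluo4 dye loading 45 min at room temperature, 110 s recording; Detection: Fluo4 fluorescence, kinetic; Evaluation: B-scored integrated calcium fluorescence ratio; Controls: buffer (low) and maximal DAMGO (high).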
# TRPC4 PAM = allosterically enhances the mouse TRPC4 cation channel; 310,000 tested, 0.42% active; HEK293 TRPC4beta/mu-opioid, DAMGO EC20, Fluo-4 Ca2+ flux; active compounds read high; AID 2227; B-score at 10 µM; Q9QUQ5;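 active = B-score of calcium response area above 5 SD of library B-scores, with initial fluorescence ratio within 5 SD of library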;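 note: B-score of integrated fluorescence ratio over time as area under calcium response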
# TRPC4 sel inh 2 = mouse TRPC4 off-target activity of TRPC6 inhibitors, second screen. shares compounds with TRPC6 inhibitor. inhibition, % at 10 µM. HEK293 TRPC4/MOR, membrane potential dye fluorescence; channel activated by saturating DAMGO dose. 920 tested, 42% active;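 active = compounds whose fluorescence signal differed from control wells by over 3 SD, either direction, in both duplicate plates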
# TRPC4 spec = selectivity of TRPC6 inhibitors: effect on mouse TRPC4 | activity change, negative = inhibition, % at 10 µM | shares compounds with TRPC6 inhibitor | HEK293 TRPC4/mu-opioid, membrane potential fluorescence | 920 tested, 61% active;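 active = rise or fall in signal beyond 3 SD of buffer-only wells in both replicate plates, either sign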;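 note: integrated kinetic ratio of fluorescence range over baseline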
# HEK293 MPD ctr 2-1 = parental HEK293 nonspecific activity of TRPC6 inhibitors, second screen. 920 tested, 31% active. signal change vs control, % at 10 µM. shares compounds with TRPC6 inhibitor. parental HEK293 membrane potential dye fluorescence; maximal acetylcholine challenge after compound addition;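 active = membrane potential signal moving either way by over 3 SD of the maximum-effect control, in both duplicate plates, meaning non-specific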
# HEK293 MPD ctr-1 = counter-screen for TRPC6 inhibitors: effect in parental HEK293 cells. shares compounds with TRPC6 inhibitor. AID 2780. 920 tested, 60% active. parental HEK293 membrane potential dye fluorescence. membrane potential signal change, % at 10 µM;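 active = membrane potential signal shifting up or down by more than 3 SD of buffer-only wells, on both duplicate plates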
# HEK293 MPD ctr-2 = parental HEK293 nonspecific activity of TRPC6 modulators | AID 488924 | shares compounds with TRPC6 inhibitor | 2,400 tested, 51% active | membrane potential signal change, % at 10 µM | membrane potential dye fluorescence;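 active = membrane potential signal moves up or down beyond 5 SD from buffer-only wells, on both duplicate plates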
# HEK293 MPD ctr 2-2 = second counter-screen for TRPC6 modulators: effect in parental HEK293 cells; shares compounds with TRPC6 inhibitor; membrane potential dye fluorescence; after compound, maximal acetylcholine stimulation; 2,400 tested, 14% active; inhibition, % at 10 µM; AID 488926;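 active = membrane potential signal drops by more than 5 SD from the mean control signal, in both duplicate plates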;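 note: plate controls were acetylcholine ECmax control wells for no effect and buffer only wells for full effect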
# TRPC4/MOR mod = mouse TRPC4 off-target activity of TRPC6 modulators. shares compounds with TRPC6 inhibitor. HEK293 TRPC4/mu-opioid, membrane potential fluorescence. percent change from control (negative = decrease, positive = increase), % at 10 µM. 2,400 tested, 69% active;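 active = membrane potential signal moved up or down beyond 5 SD of buffer control wells, in both duplicate plates, actives on both sides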;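 note: plate controls were assay buffer wells for no effect and DAMGO maximal-effect wells for full effect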
# TRPC4/MOR inh 2 = mouse TRPC4 off-target activity of TRPC6 modulators, second screen; shares compounds with TRPC6 inhibitor; HEK293 TRPC4/mu-opioid, membrane potential dye fluorescence; stimulated with maximal-effect DAMGO; inhibition, % at 10 µM; 2,400 tested, 55% active;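 active = drop in membrane potential signal beyond 5 SD of the control wells in both duplicate plates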;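 note: TRPC4 counter screen for TRPC6 hits run under conditions tuned for TRPC6 not TRPC4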
# TRPC6 block conf = confirmation of mouse TRPC6 inhibitors; shares compounds with TRPC6 inhibitor; HEK293-TRPC6, membrane potential dye, ACh-evoked depolarization; inhibition, % at 10 µM; 3,300 tested, 43% active; AID 488960;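 active = fluorescence ratio falls more than 5 SD below the full-stimulation control mean, in both duplicate runs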;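 note: integrated fluorescence ratio of peak minus minimum over baseline after agonist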
# TRPC6 act conf = mouse TRPC6 activator confirmation | shares compounds with TRPC6 inhibitor | HEK293-TRPC6 membrane potential dye fluorescence, FDSS | activation, % at 10 µM | 2,800 tested, 11% active;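 active = ratio signal rise beyond 5 SD above unstimulated control wells' mean, seen in both duplicate runs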;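 note: plate controls were buffer EC0 wells for no effect and acetylcholine ECmax response for full effect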
# Numbers without * were called inactive; i = inactive; . = no result shown.
SMILES,TRPC6 inhibitor,TRPC4 inh,TRPC6 activator,TRPC4 act,TRPC4 PAM,HEK293 MPD ctr-2,HEK293 MPD ctr 2-2,TRPC4/MOR mod,TRPC4/MOR inh 2,TRPC6 block conf,TRPC6 act conf,others
Cc1cc(C)c2c(ccc3cccc[n+]32)c1,-7.6*,i,i,i,i,-260%*,96%*,-40%*,60%*,69%*,i,
O=c1oc2ccccc2c(O)c1C(c1ccc([N+](=O)[O-])cc1)c1c(O)c2ccccc2oc1=O,-7.3*,i,i,i,i,.,.,.,.,i,i,TRPC4 sel inh 2=i;TRPC4 spec=i;HEK293 MPD ctr 2-1=i;HEK293 MPD ctr-1=-272%*
Cc1nc2c(c(C)nn2-c2ccccc2)c(C)c1CCC(=O)N1CCC2(CC1)OCCO2,i,i,i,i,i,.,.,.,.,.,.,
COc1ccc(C(=O)C2CCCN(Cc3cccc(C)n3)C2)c(OC)c1 (stereo unspecified),-6.4*,i,i,i,i,i,i,9.5%*,i,i,.,
CC1CN(c2ccc([N+](=O)[O-])c3cccnc23)CC(C)N1 (stereo unspecified),-10*,i,i,104*,i,-358%*,i,-60%*,64%*,58%*,i,
CSc1nc(N2CCN(C)CC2)c2ccccc2n1,i,i,i,i,i,.,.,.,.,.,.,
CC(C)Cc1nc(N2CCNCC2)c(C#N)c2c1CCC2,-10*,i,i,i,i,.,.,.,.,72%*,i,TRPC4 sel inh 2=34%*;TRPC4 spec=6.0%*;HEK293 MPD ctr 2-1=i;HEK293 MPD ctr-1=14%*
COc1cc2c(cc1OC)-c1c(OC)c(OC)cc3c1[C@H](C2)N(C)CC3,-7.7*,i,i,i,i,-412%*,i,-58%*,38%*,45%*,i,
CC[n+]1c(/C=C/N(C)c2ccccc2)sc2ccc(Cl)cc21,-6.3*,i,i,i,i,i,96%*,i,36%*,46%*,i,
CN(C)C(=O)Oc1ccc2c(c1)O/C(=C\c1cccc([N+](=O)[O-])c1)C2=O,i,i,i,i,i,.,.,.,.,.,.,
CC(C)c1ccc(NC(=O)CCNC(=O)N2C[C@H]3C[C@@H](C2)c2cccc(=O)n2C3)cc1,i,i,i,i,i,.,.,.,.,.,.,
COc1ccc(C(=O)C2CCCN(Cc3cnc(C)s3)C2)cc1OC (stereo unspecified),i,i,i,i,i,.,.,.,.,.,.,
CC(Cc1ccccc1)NC(=O)Cc1ccc(N(C)C)cc1 (stereo unspecified),i,i,i,i,i,.,.,.,.,.,.,
Fc1cccc(CN2CCN(c3ccc(Cl)cc3)CC2)c1,-7.1*,i,i,i,i,.,.,.,.,i,i,TRPC4 sel inh 2=i;TRPC4 spec=i;HEK293 MPD ctr 2-1=i;HEK293 MPD ctr-1=i
COc1ccc(C(=O)C2CCCN(C3CSCCSC3)C2)cc1OC (stereo unspecified),-7.7*,i,i,167*,i,i,83%*,59%*,36%*,72%*,i,
c1ccc(CNc2c3c(nc4ccccc24)CCC3)cc1,-5.8*,i,i,i,i,i,i,i,52%*,i,i,
O=[N+]([O-])c1ccccc1-c1cc(-c2ccccc2)cc(-c2ccccc2)[n+]1Cc1ccccc1Cl,-5.7*,i,i,i,i,i,i,-8.5%*,i,i,i,
N#CC(C#N)=NNc1ccc(-n2ccc(C(F)(F)F)n2)cc1,-9.2*,i,i,i,i,170%*,i,27%*,71%*,62%*,i,
O=C(Cc1ccc(Br)cc1)N1CCN(Cc2ccccc2)CC1,i,i,i,i,i,.,.,.,.,.,.,
CN(C)c1ccc(CN2CC=C(c3ccc(F)cc3)CC2)cc1,-7.9*,i,i,i,i,.,.,.,.,i,i,TRPC4 sel inh 2=75%*;TRPC4 spec=i;HEK293 MPD ctr 2-1=i;HEK293 MPD ctr-1=i
N#CC(C#N)=C(C#N)c1ccc(Nc2ccccc2)cc1,-8.5*,i,i,i,i,.,.,.,.,i,i,TRPC4 sel inh 2=i;TRPC4 spec=-10%*;HEK293 MPD ctr 2-1=i;HEK293 MPD ctr-1=i
Cc1oc(-c2ccc(F)cc2F)nc1CN1C[C@@H]2C[C@@H](C1)c1cccc(=O)n1C2,i,i,i,i,i,.,.,.,.,.,.,
CCN1CCC2(CC1)NC(=O)c1ccccc1O2,i,i,i,i,i,.,.,.,.,.,.,
CCCn1cc(CN2CCCC(C(=O)c3cccc(OC)c3)C2)c(C)n1 (stereo unspecified),i,i,i,i,i,.,.,.,.,.,.,
CN/C=C(/Cl)P(=O)(OC(C)C)OC(C)C,i,i,i,i,i,.,.,.,.,.,.,
CCCCCSc1cc(OC)c(CCNC)cc1OC,-6*,i,i,i,i,i,i,12%*,28%*,i,i,
O=C(COc1ccc2ccc(=O)oc2c1)N1CCC(C(=O)O)(c2ccccc2)CC1,i,i,i,i,i,.,.,.,.,.,.,
O=[N+]([O-])c1ccc(N2CCNCC2)cc1NCC1CCCO1 (stereo unspecified),i,i,i,i,i,.,.,.,.,.,.,
COc1cccc(CNCCc2ccc(F)cc2)c1,i,i,i,i,i,.,.,.,.,.,.,
CCc1cccc(CC)c1NC(=S)N1CC2CC(C1)c1cccc(=O)n1C2 (stereo unspecified),i,i,i,i,i,.,.,.,.,.,.,

# Compound activity as filed in PubChem BioAssay.
